How the values were obtained:
Format in all cases: functional
[1] = system: A-431; assay: Anticancer activity against human A-431 cells assessed as cell growth inhibition measured after 72 hrs by DAPI staining based analysis
Outline: (§1)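 Cells were seeded and, after 24 h, DNA content was read as T0. Cells were then exposed to varying drug concentrations for a further 72 h (T72). Fixed cells were DAPI-stained and DNA content measured by automated imaging. T72 values were normalized to T0. GI50 is the concentration giving 50% growth inhibition between T0 and Ymax, obtained by curve fitting.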

[2] = system: SNU-5; assay: Anticancer activity against human SNU-5 cells assessed as cell growth inhibition measured after 72 hrs by DAPI staining based analysis
[3] = system: BPH-1; assay: Anticancer activity against human BPH-1 cells assessed as cell growth inhibition measured after 72 hrs by DAPI staining based analysis
Outline: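 Cells were seeded, and DNA content at 24 h after seeding (T0) was read by imaging of fixed, DAPI-stained cells. Cells were then exposed to a range of drug concentrations for a further 72 h (T72) and DNA content was read again. T72 values were normalized to T0, and GI50 was taken from curve fits as the concentration giving 50% growth inhibition relative to T0 and Ymax.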

[4] = system: WiDr; assay: Anticancer activity against human WiDr cells assessed as cell doubling measured for 72 hrs by DAPI staining based analysis
[5] = Anticancer activity against human NCI-H322T cells assessed as cell doubling measured for 72 hrs by DAPI staining based analysis
[6] = system: HT-29; assay: Antitumor activity against human HT-29 cells in xenograft model assessed as tumor growth delay at 62.5 mg/kg relative to control
[7] = system: COLO 205; assay: Antitumor activity against human COLO 205 cells in xenograft model assessed as difference between median time to endpoint time of treated versus control group at 125 mg/kg
[8] = Anticancer activity against human RDES cells assessed as cell growth inhibition measured after 72 hrs by DAPI staining based analysis; conditions: RD-ES
[9] = system: G-402; assay: Anticancer activity against human G-402 cells assessed as cell growth inhibition measured after 72 hrs by DAPI staining based analysis
Outline: (§2)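 Cells seeded, DAPI-stained DNA content of fixed cells read by imaging 24 h after seeding (T0), and again after a further 72 h exposure to a range of drug concentrations (T72). T72 values were normalized to T0. Curve fits gave the concentration producing 50% growth inhibition relative to T0 and Ymax (GI50).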

[10] = system: ARH-77; assay: Anticancer activity against human ARH-77 cells assessed as cell growth inhibition measured after 72 hrs by DAPI staining based analysis; outline: as §1
[11] = system: HuT78; assay: Anticancer activity against human HuT78 cells assessed as cell doubling measured for 72 hrs by DAPI staining based analysis
[12] = system: HeLa; assay: Anticancer activity against human HeLa cells assessed as cell growth inhibition measured after 72 hrs by DAPI staining based analysis
[13] = system: MCF7; assay: Anticancer activity against human MCF7 cells assessed as cell doubling measured for 72 hrs by DAPI staining based analysis
[14] = system: NCI-H747; assay: Anticancer activity against human NCI-H747 cells assessed as cell growth inhibition measured after 72 hrs by DAPI staining based analysis
[15] = system: SCC-9; assay: Anticancer activity against human SCC-9 cells assessed as cell growth inhibition measured after 72 hrs by DAPI staining based analysis
[16] = system: SNU-423; assay: Anticancer activity against human SNU-423 cells assessed as cell doubling measured for 72 hrs by DAPI staining based analysis
[17] = system: T-24; assay: Anticancer activity against human T24 cells assessed as cell doubling measured for 72 hrs by DAPI staining based analysis
[18] = system: A-427; assay: Anticancer activity against human A-427 cells assessed as cell doubling measured for 72 hrs by DAPI staining based analysis
[19] = system: NCI-H209; assay: Anticancer activity against human NCI-H209 cells assessed as cell growth inhibition measured after 72 hrs by DAPI staining based analysis
[20] = Anticancer activity against human COLO-704 cells assessed as cell growth inhibition measured after 72 hrs by DAPI staining based analysis; outline: as §2
[21] = system: Capan-2; assay: Anticancer activity against human Capan-2 cells assessed as cell doubling measured for 72 hrs by DAPI staining based analysis
[22] = system: NCI-H1299; assay: Antitumor activity against human NCI-H1299 cells in xenograft model assessed as tumor growth delay at 62.5 mg/kg relative to control
[23] = system: DBTRG-05MG; assay: Anticancer activity against human DBTRG-05MG cells assessed as cell doubling measured for 72 hrs by DAPI staining based analysis
[24] = system: SNU-475; assay: Anticancer activity against human SNU-475 cells assessed as cell doubling measured for 72 hrs by DAPI staining based analysis
[25] = system: A-375; assay: Anticancer activity against human A-375 cells assessed as cell doubling measured for 72 hrs by DAPI staining based analysis
[26] = system: SW-403; assay: Anticancer activity against human SW403 cells assessed as cell doubling measured for 72 hrs by DAPI staining based analysis
[27] = system: NCI-H1299; assay: Anticancer activity against human NCI-H1299 cells assessed as cell doubling measured for 72 hrs by DAPI staining based analysis
[28] = system: CHL-1; assay: Anticancer activity against human CHL-1 cells assessed as cell doubling measured for 72 hrs by DAPI staining based analysis
[29] = system: SCC-9; assay: Anticancer activity against human SCC-9 cells assessed as cell doubling measured for 72 hrs by DAPI staining based analysis
[30] = system: HCT-8; assay: Anticancer activity against human HCT-8 cells assessed as cell doubling measured for 72 hrs by DAPI staining based analysis
[31] = system: NCI-H460; assay: Antitumor activity against human NCI-H460 cells in xenograft model assessed as tumor growth delay at 62.5 mg/kg relative to control
[32] = system: H4; assay: Anticancer activity against human H4 cells assessed as cell growth inhibition measured after 72 hrs by DAPI staining based analysis; outline: as §2
[33] = Antitumor activity against human MV-522 cells in xenograft model assessed as tumor growth delay at 62.5 mg/kg relative to control
[34] = system: J82; assay: Anticancer activity against human J82 cells assessed as cell doubling measured for 72 hrs by DAPI staining based analysis
[35] = system: EKVX; assay: Anticancer activity against human EKVX cells assessed as cell doubling measured for 72 hrs by DAPI staining based analysis
[36] = system: A101D; assay: Anticancer activity against human A101D cells assessed as cell growth inhibition measured after 72 hrs by DAPI staining based analysis; outline: as §1
[37] = system: CCF-STTG1; assay: Anticancer activity against human CCF-STTG1 cells assessed as cell doubling measured for 72 hrs by DAPI staining based analysis
Outline: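 Cell-growth inhibition in 384-well plates. DNA content of fixed cells stained with DAPI was read by automated imaging 24 h after seeding (T0) and again after a further 72 h exposure to varying drug concentrations (T72). T72 values were normalized to T0, and curves were fitted to give the concentration causing 50% growth inhibition relative to T0 and Ymax (GI50).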

[38] = system: HCT-116; assay: Antitumor activity against human HCT-116 cells in xenograft model assessed as tumor growth delay at 125 mg/kg relative to control
[39] = system: SK-OV-3; assay: Anticancer activity against human SK-OV-3 cells assessed as cell growth inhibition measured after 72 hrs by DAPI staining based analysis

What does the source list for `CC(C)Oc1ccc(C(=O)N[C@H](CNC(=O)CN(C)C)Cc2ccc(-c3cn4cccc([C@H](C)O)c4n3)cc2)cc1Cl` [GSK-923295A]?
GI50 [1]: 21 nM; GI50 [2]: 88 nM; GI50 [3]: 52 nM; Activity [4]: 3.05; Activity [5]: 2.27; Activity [6]: 6%; Time [7]: >74 days; GI50 [8]: 63 nM; GI50 [9]: 31 nM; GI50 [10]: 34 nM; Activity [11]: 2.89; GI50 [12]: 20 nM; Activity [13]: 1.65; GI50 [14]: 163 nM; GI50 [15]: 24 nM; Activity [16]: 1.44; Activity [17]: 1.57; Activity [18]: 2.46; GI50 [19]: 20 nM; GI50 [20]: 69 nM; Activity [21]: 1.89; Activity [22]: 15%; Activity [23]: 1.33; Activity [24]: 1.8; Activity [25]: 3.04; Activity [26]: 1.12; Activity [27]: 2.78; Activity [28]: 3.27; Activity [29]: 1.95; Activity [30]: 4.26; Activity [31]: 87%; GI50 [32]: 31 nM; Activity [33]: 50%; Activity [34]: 2.04; Activity [35]: 2.69; GI50 [36]: 17 nM; Activity [37]: 1.2; Activity [38]: 37%; GI50 [39]: 26 nM

Reference: ChEMBL document CHEMBL5705890, “Antitumor activity of an allosteric inhibitor of centromere-associated protein-E” (Proc Natl Acad Sci U S A, 2010)
